{
  "source": "paper PMC3778312",
  "about": "(British Journal of Cancer, 2013)",
  "key": {"[1]": {"test": "Phase 1 safety monitoring of PX-866 with docetaxel", "assay_type": "in vivo, human", "summary_of_the_method": "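Open-label dose escalation in cohorts of 6–9 patients at 4, 6 or 8 mg oral daily test compound plus docetaxel 75 mg m−2 IV every 21 days, with dexamethasone premedication. All patients receiving ≥1 dose had vital signs, labs and exams; AEs were graded by NCI CTCAE v4.02. DLTs included related grade ≥3 events, febrile grade 3/4 neutropenia, platelets <25 000 per μl and ANC <500 per μl for >7 days.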"}, "advanced solid tumors": {"system": "advanced solid tumors", "details": "ref Hong et al, 2012, cited from earlier work"}, "[2]": {"system": "OvCar-3 ovarian cancer xenografts", "details": "single agent; ref Ihle et al, 2005; Koul et al, 2010; cited from earlier work"}, "[3]": {"details": "PX-866 with docetaxel, 43 patients"}, "[4]": {"details": "Total, all PX-866 doses + docetaxel, N=43"}},
  "note": "Entries after “also recorded” stand apart in the source; their conditions may differ.",
  "data": [
    {"compound": "C=CCN(/C=C1/C(=O)O[C@H](COC)[C@@]2(C)C1=C(O)C(=O)C1=C2[C@H](OC(C)=O)C[C@]2(C)C(=O)CC[C@@H]12)CC=C", "note": "[PX-866]", "values": [
      {"measurement": "Treatment-emergent AE: Anaemia", "setting": "[1]; PX-866 8 mg + docetaxel, N=23", "result": "9 (39) N (%)"},
      {"measurement": "Treatment-emergent AE: Arthralgia", "setting": "[1]; PX-866 8 mg + docetaxel, N=23", "result": "5 (22) N (%)"},
      {"measurement": "Treatment-emergent AE: Asthenia", "setting": "[1]; PX-866 8 mg + docetaxel, N=23", "result": "6 (26) N (%)"},
      {"measurement": "Treatment-emergent AE: Bone pain", "setting": "[1]; PX-866 8 mg + docetaxel, N=23", "result": "5 (22) N (%)"},
      {"measurement": "Treatment-emergent AE: Constipation", "setting": "[1]; PX-866 8 mg + docetaxel, N=23", "result": "8 (35) N (%)"},
      {"measurement": "Treatment-emergent AE: Cough", "setting": "[1]; PX-866 8 mg + docetaxel, N=23", "result": "3 (13) N (%)"},
      {"measurement": "Treatment-emergent AE: Decreased appetite", "setting": "[1]; PX-866 8 mg + docetaxel, N=23", "result": "10 (44) N (%)"},
      {"measurement": "Treatment-emergent AE: Dehydration", "setting": "[1]; PX-866 8 mg + docetaxel, N=23", "result": "11 (48) N (%)"},
      {"measurement": "Treatment-emergent AE: Diarrhoea", "setting": "[1]; PX-866 8 mg + docetaxel, N=23", "result": "18 (78) N (%)"},
      {"measurement": "Treatment-emergent AE: Dizziness", "setting": "[1]; PX-866 8 mg + docetaxel, N=23", "result": "4 (17) N (%)"},
      {"measurement": "Treatment-emergent AE: Dysgeusia", "setting": "[1]; PX-866 8 mg + docetaxel, N=23", "result": "3 (13) N (%)"},
      {"measurement": "Treatment-emergent AE: Epistaxis", "setting": "[1]; PX-866 8 mg + docetaxel, N=23", "result": "4 (17) N (%)"},
      {"measurement": "Treatment-emergent AE: Fatigue", "setting": "[1]; PX-866 8 mg + docetaxel, N=23", "result": "13 (57) N (%)"},
      {"measurement": "Treatment-emergent AE: Hypokalemia", "setting": "[1]; PX-866 8 mg + docetaxel, N=23", "result": "6 (26) N (%)"},
      {"measurement": "Treatment-emergent AE: Nausea", "setting": "[1]; PX-866 8 mg + docetaxel, N=23", "result": "16 (70) N (%)"},
      {"measurement": "Treatment-emergent AE: Neutropenia", "setting": "[1]; PX-866 8 mg + docetaxel, N=23", "result": "6 (26) N (%)"},
      {"measurement": "Treatment-emergent AE: Oedema peripheral", "setting": "[1]; PX-866 8 mg + docetaxel, N=23", "result": "7 (30) N (%)"},
      {"measurement": "Treatment-emergent AE: Oropharyngeal pain", "setting": "[1]; PX-866 8 mg + docetaxel, N=23", "result": "5 (22) N (%)"},
      {"measurement": "Treatment-emergent AE: Pyrexia", "setting": "[1]; PX-866 8 mg + docetaxel, N=23", "result": "6 (26) N (%)"},
      {"measurement": "Treatment-emergent AE: Stomatitis", "setting": "[1]; PX-866 8 mg + docetaxel, N=23", "result": "4 (17) N (%)"},
      {"measurement": "Treatment-emergent AE: Vomiting", "setting": "[1]; PX-866 8 mg + docetaxel, N=23", "result": "14 (61) N (%)"},
      {"measurement": "Treatment-emergent AEs, frequency by severity: Grade 1", "setting": "[1]; PX-866 8 mg + docetaxel, N=23", "result": "84 (50) N (%)"},
      {"measurement": "Treatment-emergent AEs, frequency by severity: Grade 2", "setting": "[1]; PX-866 8 mg + docetaxel, N=23", "result": "62 (37) N (%)"},
      {"measurement": "Treatment-emergent AEs, frequency by severity: Grade 3", "setting": "[1]; PX-866 8 mg + docetaxel, N=23", "result": "15 (9) N (%)"},
      {"measurement": "Treatment-emergent AEs, frequency by severity: Grade 4", "setting": "[1]; PX-866 8 mg + docetaxel, N=23", "result": "8 (5) N (%)"},
      {"measurement": "Treatment-emergent AEs, frequency by severity: Grade 5", "setting": "[1]; PX-866 8 mg + docetaxel, N=23", "result": "0 (0) N (%)"},
      {"measurement": "dose-limiting toxicities", "setting": "[1]; PX-866 4, 6, 8 mg daily with docetaxel 75 mg m^−2", "result": "No dose-limiting toxicities; also recorded: No DLTs"},
      {"measurement": "tolerability", "setting": "[1]; PX-866 and docetaxel", "result": "well tolerated"},
      {"measurement": "gastrointestinal disorders, PX-866-related", "setting": "[1]; [3]", "result": 83.7, "unit": "%"},
      {"measurement": "study drug-related diarrhoea, patients", "setting": "[1]; [3]", "result": 76.7, "unit": "%"},
      {"measurement": "Grade 3/4 AE related to PX-866: diarrhoea", "setting": "[1]; PX-866 with docetaxel, N=43", "result": 3, "unit": "N"},
      {"measurement": "Grade 3/4 AE related to PX-866: nausea", "setting": "[1]; PX-866 with docetaxel, N=43", "result": 2, "unit": "N"},
      {"measurement": "SAEs considered related to study treatment", "setting": "[1]; PX-866 with docetaxel, N=43", "result": 17},
      {"measurement": "patients who experienced serious AEs", "setting": "[1]; PX-866 with docetaxel, N=43", "result": "Twenty"},
      {"measurement": "treatment-emergent AE neutropenia", "setting": "[1]; PX-866 with docetaxel, N=43", "result": 40, "unit": "%"},
      {"measurement": "treatment-emergent AE peripheral oedema", "setting": "[1]; PX-866 with docetaxel, N=43", "result": 40, "unit": "%"},
      {"measurement": "treatment-emergent AE vomiting", "setting": "[1]; PX-866 with docetaxel, N=43", "result": 51, "unit": "%"},
      {"measurement": "Treatment-emergent AE: Alopecia", "setting": "[1]; [4]", "result": "12 (28) N (%)"},
      {"measurement": "Treatment-emergent AE: Anaemia", "setting": "[1]; [4]", "result": "13 (30) N (%)"},
      {"measurement": "Treatment-emergent AE: Arthralgia", "setting": "[1]; [4]", "result": "7 (16) N (%)"},
      {"measurement": "Treatment-emergent AE: Asthenia", "setting": "[1]; [4]", "result": "11 (26) N (%)"},
      {"measurement": "Treatment-emergent AE: Bone pain", "setting": "[1]; [4]", "result": "9 (21) N (%)"},
      {"measurement": "Treatment-emergent AE: Constipation", "setting": "[1]; [4]", "result": "13 (30) N (%)"},
      {"measurement": "Treatment-emergent AE: Cough", "setting": "[1]; [4]", "result": "10 (23) N (%)"},
      {"measurement": "Treatment-emergent AE: Decreased appetite", "setting": "[1]; [4]", "result": "15 (35) N (%)"},
      {"measurement": "Treatment-emergent AE: Dehydration", "setting": "[1]; [4]", "result": "15 (35) N (%)"},
      {"measurement": "Treatment-emergent AE: Diarrhoea", "setting": "[1]; [4]", "result": "33 (77) N (%)"},
      {"measurement": "Treatment-emergent AE: Dizziness", "setting": "[1]; [4]", "result": "7 (16) N (%)"},
      {"measurement": "Treatment-emergent AE: Dysgeusia", "setting": "[1]; [4]", "result": "8 (19) N (%)"},
      {"measurement": "Treatment-emergent AE: Epistaxis", "setting": "[1]; [4]", "result": "7 (16) N (%)"},
      {"measurement": "Treatment-emergent AE: Fatigue", "setting": "[1]; [4]", "result": "26 (61) N (%)"},
      {"measurement": "Treatment-emergent AE: Hypokalemia", "setting": "[1]; [4]", "result": "9 (21) N (%)"},
      {"measurement": "Treatment-emergent AE: Nausea", "setting": "[1]; [4]", "result": "25 (58) N (%)"},
      {"measurement": "Treatment-emergent AE: Neutropenia", "setting": "[1]; [4]", "result": "17 (40) N (%)"},
      {"measurement": "Treatment-emergent AE: Oedema peripheral", "setting": "[1]; [4]", "result": "17 (40) N (%)"},
      {"measurement": "Treatment-emergent AE: Oropharyngeal pain", "setting": "[1]; [4]", "result": "7 (16) N (%)"},
      {"measurement": "Treatment-emergent AE: Pyrexia", "setting": "[1]; [4]", "result": "11 (26) N (%)"},
      {"measurement": "Treatment-emergent AE: Stomatitis", "setting": "[1]; [4]", "result": "9 (21) N (%)"},
      {"measurement": "Treatment-emergent AE: Vomiting", "setting": "[1]; [4]", "result": "22 (51) N (%)"},
      {"measurement": "Treatment-emergent AEs, frequency by severity: Grade 1", "setting": "[1]; [4]", "result": "152 (51) N (%)"},
      {"measurement": "Treatment-emergent AEs, frequency by severity: Grade 2", "setting": "[1]; [4]", "result": "102 (34) N (%)"},
      {"measurement": "Treatment-emergent AEs, frequency by severity: Grade 3", "setting": "[1]; [4]", "result": "28 (9) N (%)"},
      {"measurement": "Treatment-emergent AEs, frequency by severity: Grade 4", "setting": "[1]; [4]", "result": "18 (6) N (%)"},
      {"measurement": "Treatment-emergent AEs, frequency by severity: Grade 5", "setting": "[1]; [4]", "result": "0 (0) N (%)"},
      {"measurement": "RP2D of PX-866 in combination", "setting": "[1]; daily, with docetaxel 75 mg m^−2 IV every 21 days", "result": 8, "unit": "mg"},
      {"measurement": "deaths on study", "setting": "[1]; two after progressive disease, one pneumonia unrelated to either study drug", "result": "three"},
      {"measurement": "single-agent MTD", "setting": "advanced solid tumors; previously determined, daily", "result": 8, "unit": "mg"},
      {"measurement": "time PX-866 may be given safely", "setting": "advanced solid tumors", "result": "over 1 year"},
      {"measurement": "best response per RECIST 1.1: stable disease, share of evaluable patients", "setting": "advanced solid tumors; single-agent PX-866, week 6", "result": "over 50%"},
      {"measurement": "recommended phase 2 dose (RP2D), single agent", "setting": "advanced solid tumors; single-agent PX-866", "result": 8, "unit": "mg daily"},
      {"measurement": "tumour growth", "setting": "[2]", "result": "delays tumour growth"}
    ]}
  ]
}
